The values below come from ChEMBL document CHEMBL5113379, “4-Oxooctahydroquinoline-1(2H)-carboxamides as hepatitis B virus (HBV) capsid core protein assembly modulators” (Bioorg Med Chem Lett, 2022).

Values after ≈ are worked out from the molar mass of the structure shown.

Series [1] is described as follows: Half-life in mouse at 3 mg/kg, iv. The class given is ADME, organism-based. Conditions: in vivo.
A short description of series [2]: Plasma protein binding in human. Format: ADME, cell-free.
A short description of series [3]: Solubility of the compound at pH 7. The note with it: buffer. Format: physicochemical.
A short description of series [4]: Plasma protein binding in mouse. Format: ADME, cell-free.
Series [5] is described as follows: Oral bioavailability in mouse at 10 mg/kg. The class given is ADME, organism-based. Conditions: in vivo.
Series [6] can be described thus: Half-life in mouse at 10 mg/kg, po. The class given is ADME, organism-based. Conditions: in vivo.
A short description of series [7]: Metabolic stability in mouse liver microsomes assessed as half-life. Format: ADME, Microsome. Background: Liver microsomes are a subcellular fraction often used to study metabolism.
Series [8] can be described thus: Observed volume of distribution at steady state in mouse at 3 mg/kg, iv. Format: ADME, organism-based. The note with it: in vivo, read-out: Vdss.
Series [9] can be described thus: Solubility of the compound at pH 4. Format: physicochemical. Conditions: buffer.
The nature of series [10]: AUClast in mouse at 10 mg/kg, po. The class given is ADME, organism-based. Further details: time 0 - last, dose 10 mg/kg, route po. The note with it: in vivo.
A short description of series [11]: Cmax in mouse at 10 mg/kg, po. Format: ADME, organism-based. Further details: dose 10 mg/kg, route po. The note with it: in vivo.
The nature of series [12]: Metabolic stability in human liver microsomes assessed as half-life. Format: ADME, Microsome.
Series [13] in a line: AUClast in mouse at 3 mg/kg, iv. Format: ADME, organism-based. Further details: time 0 - last, dose 3 mg/kg, route iv. The note with it: in vivo.
The test system of a further series is Hepatitis B virus. Nature of the series: Antiviral activity against HBV infected in mouse AML12HBV10 cells assessed as reduction in viral replication incubated for 48 hrs and measured by [alpha-32P]UTP-labeled radio-probe based dot blot hybridization assay. Format: functional, organism-based. Conditions: aml12hbv10. The procedure, abridged: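 The test used the stable HBV line AML12HBV10, derived from immortalized mouse hepatocytes (AML12). HBV replication was measured by dot blot hybridization and EC50 was determined.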

Series [14] is described as follows: Efflux ratio for apparent permeability across basolateral to apical side to apical to basolateral side in human Caco2 cells. The class given is ADME, cell-based. The note with it: Caco-2. (In general: Caco-2 monolayers are a common model of the intestinal barrier.)
The nature of series [15]: Apparent permeability across basolateral to apical membrane in human Caco-2 cells. The class given is ADME, cell-based.
Series [16] is described as follows: Apparent permeability across apical to basolateral membrane in human Caco-2 cells. The class given is ADME, cell-based.
Series [17] in a line: Cytotoxicity against mouse […] measured by MTT assay. Format: toxicity, cell-based, AML12HBV10. Conditions: AML12HBV1 cells. The procedure, abridged:
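Cytotoxicity was measured by MTT assay in the stable HBV line AML12HBV10, derived from immortalized mouse hepatocytes (AML12), and CC50 was determined.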

With `O=C1CCN(C(=O)Nc2ccc(F)c(Cl)c2)C2CCCCC12` (stereo in doubt; 61), the t1/2 in series [1] is 36 min; in series [6], 42 min; in series [7] (microsomes) it was 56 min; in series [12] (microsomes) it was 71 min. Also, the PPB in [2] stood at 90%; in [4], 94%. For the same compound, the solubility in series [3] is 253 µM (≈ 82.2 µg/mL); in series [9], 239 µM (≈ 77.6 µg/mL). The compound also displayed a F in series [5] of 69%. Moreover, the Vd in series [8] is 0.8 L/kg. Moreover, the AUClast was found to be 4516 ng·h/mL in series [10] and 1952 ng·h/mL in [13]. The same compound had a Cmax in series [11] of 2727 ng/mL. The EC50 with Hepatitis B virus came to 460 nM.

On to `O=C1CCN(C(=O)Nc2ccc(F)c(Cl)c2)[C@H]2CCCC[C@@H]12` (relative stereo), for which the half-life in [7] (liver microsomes) is 32 min; in [12] (liver microsomes) it was 56.8 min. In addition, the efflux ratio in [14] came out at 0.5. The basolateral-to-apical permeability (Papp B→A) in series [15] is 7.8 ×10⁻⁶ cm/s. Also, the Papp A→B in series [16] is 14.7 ×10⁻⁶ cm/s. Besides, in the series on Hepatitis B virus, the EC50 amounted to 710 nM. Moreover, the 50% cytotoxic concentration (CC50) in series [17] was > 100000 nM.

As a reminder, the solubility is the dissolved amount per volume that the medium holds. A high value points to much dissolved substance. The Cmax is the peak of the concentration-time curve. The term EC50 denotes the concentration giving half of the maximal effect. Usually half-life stands for the time needed for the level to fall by half in the phase considered. A word on the efflux ratio: it is the permeability from basolateral to apical divided by that in the opposite direction, in the common usage. In general, Papp B→A refers to the apparent permeability from the basolateral to the apical side of a cell layer. What is called Papp A→B is how fast a substance crosses the layer from the apical side. The CC50 is the concentration giving 50% cytotoxicity. The low end stands for harm at low concentration, the high end for better tolerance by the cells.
